Measured values gathered from unrelated publications.
Lines come from different studies, so protocols differ. Values after ≈ are worked out from the molar mass of the structure shown.

For `Cc1ncc([N+](=O)[O-])n1CCO`, the MIC was greater than 16 µg/mL (Lacticaseibacillus casei; microbial growth, agar dilution; 48 h).
For `Cc1ccc(C(CS(=O)(=O)c2ccccc2)=NNc2nc(C)c(N=Nc3cccc(C)c3)s2)cc1`, the viability was 46.7% (WM 266-4; cell growth or viability, MTT; 6.3 µM, 48 h).
`O=c1[nH]c(NCc2ccc(Cl)c(Cl)c2)nc2ncn(CCN3CCOCC3)c12` has an MIC of 16 µg/mL (≈ 37.8 µM) (Lacticaseibacillus casei; microbial growth, agar dilution; 48 h).
With `C[C@@H](c1ncncc1F)[C@](O)(Cn1cncn1)c1ccc(F)cc1F` the IC50 was 2.69 µM (Acanthamoeba castellanii; parasite growth, resazurin; 96 h).
`Cc1ccc(C(CS(=O)(=O)c2ccccc2)=NN=C2N=C(c3ccc(Br)cc3)CS2)cc1` has a viability of 31.7% (WM 266-4; cell growth or viability, MTT; 100 µM, 48 h).
`COc1cc2ncnc(NN=C3C(=O)Nc4ccc(F)cc43)c2cc1OC` has an inhibition of 19.2% (ZR75; cell growth or viability; 10 µM).
`CC(C)(C)C1=CC(=NNc2ccc(C#N)cc2)C=C(C(C)(C)C)C1=O` gave an IC50 of 3.8 µM (Toxoplasma gondii; parasite growth, fluorescence; 5 days, intracellular).
`NC(=S)NN=C(CS(=O)(=O)c1ccccc1)c1ccc(F)cc1` gave a viability of 31.3% (WM 266-4; cell growth or viability, MTT; 25 µM, 48 h).
`COc1ccc(-c2nc(NN=C3C(=O)Nc4ccccc43)c3ccccc3n2)cc1OC` has an inhibition of 54.9% (ZR75; cell growth or viability; 30 µM).
With `Nc1ccc(S(=O)(=O)Nc2ncccn2)cc1` the IC50 was 27.3 µM (Toxoplasma gondii; parasite growth; human Fibroblast; intracellular).
`CCN(CC)CCNC(=O)c1c(C)[nH]c(/C=C2\C(=O)Nc3ccc(F)cc32)c1C` has an inhibition of 90.7% (ZR75; cell growth or viability; 30 µM).
`NC(=O)c1cccnc1` gave an EC50 of roughly 1000 µM (tissue relaxation, agonist; rat).
For `Cc1ccc(C(CS(=O)(=O)c2ccccc2)=NNC2=NC(=O)C(=NNc3ccccc3)S2)cc1`, the viability was 41.2% (WM 266-4; cell growth or viability, MTT; 25 µM, 48 h).
